Measured values as given in ChEMBL document CHEMBL4368912, “Discovery and Development of N-[4-(1-Cyclobutylpiperidin-4-yloxy)phenyl]-2-(morpholin-4-yl)acetamide Dihydrochloride (SUVN-G3031): A Novel, Potent, Selective, and Orally Active Histamine H3 Receptor Inverse Agonist with Robust Wake-Promoting Activity” (J Med Chem, 2019).
Activity calls are given as the source filed them. No cut-off for these calls is given here.

Legend:
[1] = Fraction unbound in rat brain at 1 uM by equilibrium dialysis; format: ADME, tissue-based
[2] = AUCt in Beagle dog at 3 mg/kg, po by LC-MS/MS analysis; format: ADME, organism-based, Canis lupus familiaris; details: in vivo
[3] = Toxicity in Wistar rat assessed as effect on latency to fall at 30 to 100 mg/kg, po by rotarod test; format: organism-based; details: in vivo
Procedure, shortened: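 Motor coordination was assessed on the rotarod as latency to fall after oral doses of 30 and 100 mg/kg.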

[4] = Volume of distribution in Beagle dog at 1 mg/kg, iv by LC-MS/MS analysis; format: ADME, organism-based, Canis lupus familiaris; details: in vivo
[5] = Toxicity in dog assessed as effect on body temperature at 10 to 25 mg/kg, po; format: organism-based, Canis lupus familiaris; details: in vivo
Procedure, shortened: (§1)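 Male dogs received oral doses of 10, 18 and 25 mg/kg. Body weight, body temperature, blood pressure, heart rate and ECG were monitored.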

[6] = Lipophilicity, log D of the compound at pH 7.4; format: physicochemical; details: buffer
Cytochrome P450 2C8 = target: T1, Cytochrome P450 2C8 (Homo sapiens, UniProt P10632); assay: Inhibition of CYP2C8 (unknown origin); format: ADME
T1 sequence (P10632 whole entry): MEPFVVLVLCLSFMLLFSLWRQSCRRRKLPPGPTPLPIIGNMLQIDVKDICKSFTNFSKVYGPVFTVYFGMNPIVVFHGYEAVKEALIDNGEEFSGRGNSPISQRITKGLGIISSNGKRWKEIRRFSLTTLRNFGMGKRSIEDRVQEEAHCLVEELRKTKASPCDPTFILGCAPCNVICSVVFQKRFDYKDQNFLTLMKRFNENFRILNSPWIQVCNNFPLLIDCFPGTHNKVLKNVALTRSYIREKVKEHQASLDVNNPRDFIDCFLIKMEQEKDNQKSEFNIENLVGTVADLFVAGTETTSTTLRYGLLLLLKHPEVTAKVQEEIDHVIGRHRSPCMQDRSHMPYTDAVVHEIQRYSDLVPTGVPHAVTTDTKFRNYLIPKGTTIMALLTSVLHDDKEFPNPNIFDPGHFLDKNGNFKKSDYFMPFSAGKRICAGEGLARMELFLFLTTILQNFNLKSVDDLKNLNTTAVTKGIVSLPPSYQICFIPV

[7] = Fraction unbound in rat plasma at 1 uM by equilibrium dialysis; format: ADME, cell-free
Procedure, shortened: (§2)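 Rapid equilibrium dialysis of fresh rat, dog or human plasma at a compound concentration of 1.0 µM. Unbound fraction reported as a percentage.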

[8] = Mutagenicity in Salmonella typhimurium TA98 in presence of metabolic activation by Ames test; format: toxicity; details: salmonella enterica subsp. enterica serovar typhimurium
Rattus norvegicus [9] = assay: Induction of wake promoting activity in orexin-B-saporin lesioned Wistar rat assessed as increase in wake time at 10 to 30 mg/kg, po dosed 15 mins before start of dark phase; format: functional, organism-based
Procedure, shortened: (§3)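 Rats carried epidural frontal-cortex EEG screws, nuchal EMG leads, and bilateral lateral hypothalamic orexin-B-saporin (490 ng/0.8 µl). After at least 3 weeks' recovery, they were dosed 15 min before lights-off in a crossover design with a 1-week washout. Wake, NREM and REM time was totalled over 3 h. DREM was scored as REM after ≥60 s wake. Dunnett's test was used.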

Cytochrome P450 2A6 = target: T2, Cytochrome P450 2A6 (Homo sapiens, UniProt P11509); assay: Inhibition of CYP2A6 (unknown origin); format: ADME
T2 sequence (P11509 whole entry): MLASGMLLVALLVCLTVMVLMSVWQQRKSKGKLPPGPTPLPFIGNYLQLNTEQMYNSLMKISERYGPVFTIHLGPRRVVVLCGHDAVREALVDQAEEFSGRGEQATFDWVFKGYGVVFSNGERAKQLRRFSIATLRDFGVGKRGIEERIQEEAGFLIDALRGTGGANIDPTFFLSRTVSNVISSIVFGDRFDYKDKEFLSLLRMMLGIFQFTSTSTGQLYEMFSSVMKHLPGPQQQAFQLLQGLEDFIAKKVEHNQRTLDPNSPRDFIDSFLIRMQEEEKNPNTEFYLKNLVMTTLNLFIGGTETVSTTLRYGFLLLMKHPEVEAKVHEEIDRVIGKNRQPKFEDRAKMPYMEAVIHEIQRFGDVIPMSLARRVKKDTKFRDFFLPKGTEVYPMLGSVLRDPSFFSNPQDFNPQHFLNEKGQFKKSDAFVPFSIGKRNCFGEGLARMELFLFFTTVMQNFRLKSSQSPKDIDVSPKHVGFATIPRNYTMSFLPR

[10] = Mutagenicity in Salmonella typhimurium TA1535 in absence of metabolic activation by Ames test; format: toxicity; details: salmonella enterica subsp. enterica serovar typhimurium
[11] = Solubility in water; format: physicochemical
[12] = Apparent permeability across apical to basolateral side in human Caco2 cells at 10 uM; format: ADME, cell-based; details: Caco-2
Procedure, shortened: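 Caco-2 monolayers; bidirectional permeability measured at 10 µM, with and without the P-gp inhibitor verapamil.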

[13] = Ratio of drug uptake in Wistar rat brain to plasma at 3 mg/kg, po by LC-MS/MS analysis; format: ADME, organism-based; details: brain and plasma, read-out: BPR
Procedure, shortened: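 Fasted male Wistar rats were dosed orally with water for injection as the vehicle. Total brain and plasma concentrations were measured at 1 h after dosing and expressed as a ratio.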

Rattus norvegicus [14] = assay: Effect on accumbal dopamine levels in Wistar rat at 100 mg/kg, po by microdialysis; format: ADME, organism-based; details: in vivo
Rattus norvegicus [15] = assay: In vivo inverse agonist activity at histamine 3 receptor in rat assessed as inhibition of RAMH-induced dipsogenia at 0.3 to 10 mg/kg, po measured after 3 days; format: functional, organism-based
Procedure, shortened: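 Male rats were dosed orally with 0.3, 0.5, 0.7, 1, 3 or 10 mg/kg (vehicle 1 mL/kg), then given (R)-α-methylhistamine 2.5 mg/kg s.c. Read-out was water intake (mL), reported as mean ± SEM.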

[16] = Toxicity in dog assessed as effect on blood pressure at 10 to 25 mg/kg, po; format: organism-based, Canis lupus familiaris; details: in vivo; procedure, shortened: as §1
Rattus norvegicus [17] = assay: In vivo receptor occupancy at histamine 3 receptor in Wistar rat frontal cortex at 1 to 3 mg/kg, po after measured after 4 to 6 hrs by LC-MS/MS analysis relative to control; format: functional
[18] = Fraction unbound in human plasma at 1 uM by equilibrium dialysis; format: ADME, cell-free; procedure, shortened: as §2
Rattus norvegicus [19] = assay: Induction of wake promoting activity in orexin-B-saporin lesioned Wistar rat assessed as decrease in REM sleep time at 10 to 30 mg/kg, po dosed 15 mins before start of dark phase; format: functional, organism-based; procedure, shortened: as §3
[20] = target: Voltage-gated inwardly rectifying potassium channel KCNH2 (Homo sapiens, UniProt Q12809); assay: Inhibition of human ERG expressed in HEK293 cells by whole-cell patch clamp assay; format: cell-based
[21] = Mutagenicity in Salmonella typhimurium TA1537 in absence of metabolic activation by Ames test; format: toxicity; details: salmonella enterica subsp. enterica serovar typhimurium
[22] = AUC (0 to 24 hrs) in Wistar rat at 3 mg/kg, po by LC-MS/MS analysis; format: ADME, organism-based; set-up: dose 3 mg/kg, time < 24 hr, route oral; details: in vivo
Procedure, shortened: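 Fasted male Wistar rats; compound in water for injection, given i.v. (2 mL/kg) or p.o. (10 mL/kg). Plasma exposure measured as AUC0-24hr.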

[23] = Respiratory toxicity in Wistar rat up to 90 mg/kg, po; format: organism-based; details: in vivo
Procedure, shortened: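 Respiratory safety was evaluated in rats given single oral doses of 10, 30 and 90 mg/kg.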

[24] = Toxicity in dog assessed as effect on body weight at 10 to 25 mg/kg, po; format: organism-based, Canis lupus familiaris; details: in vivo; procedure, shortened: as §1

Voltage-gated inwardly rectifying potassium channel KCNH2, sequence (Q12809 whole entry): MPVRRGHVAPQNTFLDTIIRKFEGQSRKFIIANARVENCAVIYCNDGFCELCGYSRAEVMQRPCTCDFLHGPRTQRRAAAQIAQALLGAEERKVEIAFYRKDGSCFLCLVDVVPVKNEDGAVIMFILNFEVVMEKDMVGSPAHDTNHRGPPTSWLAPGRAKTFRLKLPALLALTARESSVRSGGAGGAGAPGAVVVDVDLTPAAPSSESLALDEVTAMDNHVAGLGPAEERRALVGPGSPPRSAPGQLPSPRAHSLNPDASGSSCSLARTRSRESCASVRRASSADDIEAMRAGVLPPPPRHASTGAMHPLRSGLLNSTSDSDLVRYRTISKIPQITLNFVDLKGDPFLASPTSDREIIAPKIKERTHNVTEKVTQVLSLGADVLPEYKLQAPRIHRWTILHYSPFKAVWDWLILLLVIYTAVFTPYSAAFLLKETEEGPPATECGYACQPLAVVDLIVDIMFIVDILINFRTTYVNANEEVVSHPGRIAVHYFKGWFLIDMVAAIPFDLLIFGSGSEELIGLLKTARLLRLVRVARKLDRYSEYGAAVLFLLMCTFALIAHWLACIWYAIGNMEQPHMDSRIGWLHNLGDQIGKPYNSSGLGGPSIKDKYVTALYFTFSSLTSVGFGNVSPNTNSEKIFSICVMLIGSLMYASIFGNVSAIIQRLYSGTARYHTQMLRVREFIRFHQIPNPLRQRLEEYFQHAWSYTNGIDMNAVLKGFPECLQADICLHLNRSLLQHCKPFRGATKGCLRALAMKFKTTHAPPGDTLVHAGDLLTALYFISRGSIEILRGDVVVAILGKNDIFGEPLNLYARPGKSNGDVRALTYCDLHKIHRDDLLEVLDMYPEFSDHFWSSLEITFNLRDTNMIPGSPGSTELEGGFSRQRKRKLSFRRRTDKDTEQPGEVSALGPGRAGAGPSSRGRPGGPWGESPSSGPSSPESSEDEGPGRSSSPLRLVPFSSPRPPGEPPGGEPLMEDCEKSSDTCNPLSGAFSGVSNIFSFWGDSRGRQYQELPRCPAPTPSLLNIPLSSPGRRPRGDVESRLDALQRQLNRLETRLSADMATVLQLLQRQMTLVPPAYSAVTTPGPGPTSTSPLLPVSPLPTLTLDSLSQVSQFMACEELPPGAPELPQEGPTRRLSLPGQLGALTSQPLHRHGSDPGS

Cl.Cl.O=C(CN1CCOCC1)Nc1ccc(OC2CCN(C3CCC3)CC2)cc1
fraction unbound at 1 µM [1]: 0.57
AUC(0-t) [2]: 1120 ng·h/mL
Activity [3]: Non-Toxic
Vd [4]: 5.2 L/kg
Activity [5]: Non-Toxic
logD [6]: 0.4
IC50 (Cytochrome P450 2C8): > 45 µM
fraction unbound at 1 µM [7]: 0.37
Activity [8]: Non-Toxic
Activity (Rattus norvegicus [9]): Active
IC50 (Cytochrome P450 2A6): > 45 µM
Activity [10]: Non-Toxic
solubility [11]: 730 mg/mL
Papp A→B at 10 µM [12]: 30.8 ×10⁻⁶ cm/s
Kp [13]: 0.93
Activity (Rattus norvegicus [14]): Non-Toxic
inhibition (Rattus norvegicus [15]): Active
Activity [16]: Non-Toxic
Occ (Rattus norvegicus [17]): 50%
fraction unbound at 1 µM [18]: 0.7
Activity (Rattus norvegicus [19]): Active
IC50 [20]: > 10 µM
Activity [21]: Non-Toxic
AUC(0-t) at 24 h [22]: 626 ng·h/mL
Activity [23]: Non-Toxic
Activity [24]: Non-Toxic
